KCNK9 block – blocks the human KCNK9 two-pore domain potassium channel | Q9NPC2 | HEK293 KCNK9, FluxOR thallium flux fluorescence; hits give low values | B-score at 10 µM | 1.2% of 310,000 active;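 active = ratio B-score over 3 SD below the library mean, with starting fluorescence within 5 SD of its mean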;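 note: negative B-score means less thallium flux so channel inhibition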
hERG rescue – hERG (human) protection from proarrhythmic block; Q12809; CHO-hERG, FluxOR thallium flux, dofetilide IC70 present; 0.51% of 310,000 active; activation (rescue from dofetilide block), less the hit threshold, % at 10 µM;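 active = activation above the mean of controls blocked by dofetilide plus 5 SD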;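 note: thallium influx through hERG after potassium depolarization seen as dye fluorescence rise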
Target sequence (Q12809 whole entry, looked up): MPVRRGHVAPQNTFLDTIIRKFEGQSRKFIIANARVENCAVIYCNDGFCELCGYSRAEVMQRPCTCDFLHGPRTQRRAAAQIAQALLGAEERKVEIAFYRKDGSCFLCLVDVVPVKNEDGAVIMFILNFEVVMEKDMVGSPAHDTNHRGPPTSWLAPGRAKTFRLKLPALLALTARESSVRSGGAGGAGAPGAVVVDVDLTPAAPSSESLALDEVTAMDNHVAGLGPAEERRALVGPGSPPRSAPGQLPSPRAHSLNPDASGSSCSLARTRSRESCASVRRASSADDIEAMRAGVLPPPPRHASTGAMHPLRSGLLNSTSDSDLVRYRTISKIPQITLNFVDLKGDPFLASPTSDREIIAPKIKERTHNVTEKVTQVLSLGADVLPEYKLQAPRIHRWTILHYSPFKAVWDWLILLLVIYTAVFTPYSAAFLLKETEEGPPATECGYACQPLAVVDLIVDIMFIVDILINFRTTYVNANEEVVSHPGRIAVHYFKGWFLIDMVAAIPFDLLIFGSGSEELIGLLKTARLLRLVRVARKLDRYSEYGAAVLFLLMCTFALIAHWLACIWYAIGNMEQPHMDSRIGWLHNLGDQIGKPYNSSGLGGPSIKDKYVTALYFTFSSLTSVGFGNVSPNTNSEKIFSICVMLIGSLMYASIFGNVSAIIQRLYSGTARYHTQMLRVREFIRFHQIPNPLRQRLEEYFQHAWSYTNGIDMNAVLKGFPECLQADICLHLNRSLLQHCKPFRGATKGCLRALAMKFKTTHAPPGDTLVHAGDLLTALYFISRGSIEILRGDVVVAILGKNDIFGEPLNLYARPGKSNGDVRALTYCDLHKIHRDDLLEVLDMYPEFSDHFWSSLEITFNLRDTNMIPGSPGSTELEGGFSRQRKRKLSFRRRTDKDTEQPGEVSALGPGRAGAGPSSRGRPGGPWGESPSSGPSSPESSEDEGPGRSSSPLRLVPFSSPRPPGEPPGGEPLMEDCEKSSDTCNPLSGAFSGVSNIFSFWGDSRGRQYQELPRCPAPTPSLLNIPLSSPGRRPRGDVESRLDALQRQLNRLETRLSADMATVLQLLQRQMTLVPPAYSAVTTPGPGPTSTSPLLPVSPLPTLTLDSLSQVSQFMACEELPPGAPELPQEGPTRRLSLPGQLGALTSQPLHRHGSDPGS
KCNQ1 block – blocks the human KCNQ1 potassium channel | CHO-K1 KCNQ1, FluxOR thallium flux fluorescence; hits give high values | P51787 | 1.3% of 310,000 active | AID 2642 | B-score at 10 µM;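 active = compounds whose thallium flux B-score, printed positive for inhibition, exceeds three library SD while starting fluorescence stays within three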;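 note: channel opened by potassium depolarization with thallium stimulus after 20 min compound exposure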
KCNK3 inh – human KCNK3 channel inhibition, primary screen. O14649. CHO-KCNK3 thallium flux, FluxOR fluorescence; hits give low values. 0.84% of 340,000 active. B-score at 10 µM. AID 602410;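 active = B-score under library mean minus 4 SD, starting fluorescence ratio at most library mean plus 5 SD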;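 note: more negative B-score means stronger inhibition of thallium flux through KCNK3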
KCC2 mod – modulators of human KCC2 chloride dependent transport. Q9H2X9. KCC2 cells, thallium flux FluoZin-2 fluorescence. B-score of Tl+ flux slope (higher = more flux/activation; lower = inhibition) at 10 µM. 2.2% of 190,000 active. AID 1456;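 active = thallium flux slope and its plate-corrected score both differing from the plate sample mean at a set confidence after two filtering rounds, in either direction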;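 note: slope of fluorescence scaled to starting intensity during 10 to 20 s after thallium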
KCNQ1 act – potentiates or activates the human KCNQ1 potassium channel; CHO-K1 KCNQ1, thallium flux FluxOR fluorescence; hits give high values; AID 2648; P51787; 0.35% of 310,000 active; B-score at 10 µM;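 active = fluorescence ratio B-score, a plate-corrected score, at least three library SD, with initial intensity B-score within 5 SD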
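Assay system: stable KCNQ1 CHO-K1 line; medium: assay buffer, equal DMSO in all wells; timing: 90 min dye loading and 20 min compound exposure, both at room temperature; technique: kinetic FluxOR thallium fluorescence, 10-s 1-Hz baseline, 110-s post-stimulus read; read-out basis: B score of baseline-normalized fluorescence ratio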
KCC2 secondary – confirmation of human KCC2 transport modulators; 15% of 3,700 active; AID 1713; shares compounds with KCC2 mod; HEK293-KCC2, thallium flux, FluoZin2 fluorescence; hits give high values; normalised thallium flux (F/F0 slope) at 10 µM;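 active = thallium flux slope above the same plate's solvent-only control mean plus 3 SD; inconclusive = the two replicate wells disagree; inactive = no significant difference from solvent-only control wells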
KCC2 bumet counter – thallium flux despite bumetanide block in KCC2 cells, secondary assay 3. AID 1714. normalized thallium flux at 10 µM. shares compounds with KCC2 mod. 49% of 3,700 active. HEK293-KCC2 + bumetanide/ouabain, thallium flux FluoZin2; hits give high values;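 active = thallium entry rate above the same plate's blocked-transporter control wells by more than 3 SD; inconclusive = the two repeat wells disagree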;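 note: raw slope of fluorescence over initial fluorescence between 10 and 20 s after thallium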
KCC2 sec2 – KCC2 (human) modulation, second secondary assay. shares compounds with KCC2 mod. normalized thallium flux at 10 µM. 23% of 3,700 active. HEK293-KCC2, thallium flux FluoZin2 fluorescence; actives lie on both sides; F/F0 rise rate, 10–20 s post-thallium;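 active = thallium flux slope more than 3 SD above or below the plate's solvent-only control mean, mostly below; inconclusive = the two repeat wells disagreed; inactive = no significant shift from solvent-only controls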
HEK293 Tl flux – acts in parental HEK cells, KCC2 counter-screen; shares compounds with KCC2 mod; HEK293 parental cells, thallium flux FluoZin2, ouabain; baseline-ratio fluorescence slope, 10–20 s after thallium; thallium flux rate (normalised fluorescence) at 10 µM; 46% of 3,700 active; AID 1716;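 active = thallium flux rate significantly above the same plate's solvent-only control wells, beyond their mean plus 3 SD; inconclusive = the two replicate wells gave conflicting results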
KCC2 retest ouab – confirmation of human KCC2 modulators with ouabain; AID 1717; raw Tl+ flux slope (below DMSO = inhibition, above = activation) at 10 µM; 48% of 3,700 active; HEK293-KCC2, thallium flux FluoZin2 fluorescence; bidirectional: low = inhibitor, high = activator; shares compounds with KCC2 mod;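 active = thallium flux slope beyond 3 SD from same-plate DMSO control mean in most replicates, usually higher, sometimes lower; inconclusive = repeat tests gave conflicting results; inactive = no significant difference from controls in most replicates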;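 note: slope of initial-normalized fluorescence between seconds 10 and 20 after thallium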
HEK counter2 – counter-screen for KCC2 modulators: effect in parental HEK293 cells; shares compounds with KCC2 mod; thallium flux FluoZin-2 fluorescence slope; AID 1718; 33% of 3,700 active; thallium flux slope at 10 µM;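 active = thallium flux slope above the same plate's solvent-control mean plus 3 SD in both duplicate wells; inconclusive = duplicate wells that disagreed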;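 note: run without ouabain in cells lacking the KCC2 cotransporter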
Of the large screens only hits and unclear results are named; the others gave an inactive call (follow-up assays come after a bar, where shown). In the library only some 4.1% were active in any assay of this set; here they are far more common.

CC(C)(C)NC(=O)C(c1cccs1)N(CC1CCCO1)C(=O)c1ccc(-c2ccccc2)[nH]1 (stereo not drawn)	KCC2 mod -6.6 | KCC2 secondary inactive | KCC2 bumet counter inactive | KCC2 sec2 0.022 | HEK293 Tl flux inactive | KCC2 retest ouab 0.01 | HEK counter2 inactive
CCC(Sc1nc(C)cc(=O)[nH]1)C(=O)Nc1nc(-c2ccccc2)cs1 (stereo not drawn)	KCC2 mod -5.3 | KCC2 secondary inactive | KCC2 bumet counter inactive | KCC2 sec2 0.021 | HEK293 Tl flux 0.006 | KCC2 retest ouab 0.012 | HEK counter2 inactive
CCOC(=O)c1ccc(N(CCC2CO2)S(=O)(=O)c2ccc(C)cc2)cc1 (stereo not drawn)	none (no result: KCNK9 block, hERG rescue, KCNQ1 block, KCC2 mod, KCNQ1 act)
COC(=O)C(Cc1ccc(O)cc1)NC(=O)c1ccccc1OC (stereo not drawn)	KCC2 mod -5.17 | KCC2 secondary inactive | KCC2 bumet counter inconclusive | KCC2 sec2 inactive | HEK293 Tl flux inactive | KCC2 retest ouab inactive | HEK counter2 inactive
Cc1c(Cl)c([N+](=O)[O-])nn1CCCC(=O)N1CCN(c2ccccc2)CC1	KCC2 mod -2.7 | KCC2 secondary inactive | KCC2 bumet counter inconclusive | KCC2 sec2 inactive | HEK293 Tl flux inactive | KCC2 retest ouab inactive | HEK counter2 inconclusive
Oc1oc(-c2cccc3ccccc23)nc1C=NCc1ccccc1	none (no result: KCNK9 block, hERG rescue, KCNQ1 block, KCNK3 inh, KCNQ1 act)
CN(C)S(=O)(=O)c1cccc(NC(=O)c2ccc3c(c2)S(=O)(=O)N=C2CCCCCN23)c1	none (no result: KCC2 mod)
COc1ccc(-c2cc(C(=O)Nc3cc(C)ccc3O)no2)cc1	none (no result: KCC2 mod)
Cc1ccc(C)c(S(=O)(=O)NC(CC(C)C)C(=O)O)c1 (stereo not drawn)	KCC2 mod 5.6 | KCC2 secondary inactive | KCC2 bumet counter inconclusive | KCC2 sec2 inactive | HEK293 Tl flux inactive | KCC2 retest ouab inactive | HEK counter2 inactive
COc1ccc(C(=O)NNC(=O)C(=O)NCc2ccccc2)cc1	none (no result: KCC2 mod) | KCC2 secondary inactive | KCC2 bumet counter 0.0187 | KCC2 sec2 inactive | HEK293 Tl flux 0.0171 | KCC2 retest ouab 0.022 | HEK counter2 0.0183
O=C(Cn1nc(C(F)(F)F)c2c1CCC2)N1CCN(c2ccccc2)CC1	none (no result: KCC2 mod) | KCC2 secondary inactive | KCC2 bumet counter inactive | KCC2 sec2 inactive | HEK293 Tl flux inactive | KCC2 retest ouab 0.0161 | HEK counter2 inactive
Cc1csc(NC(=O)CCC(=O)N(CC(=O)NC2CCCC2)Cc2ccccc2)n1	none (no result: KCC2 mod)
Cc1ccc(S(=O)(=O)N2CCOCC2)cc1NC(=O)COC(=O)Cn1c(C)csc1=O	none (no result: KCC2 mod)
Cc1sc2ncnc(SCC#N)c2c1C	KCC2 mod 4.5 | KCC2 secondary inactive | KCC2 bumet counter 0.016 | KCC2 sec2 inactive | HEK293 Tl flux 0.0099 | KCC2 retest ouab inconclusive | HEK counter2 inconclusive
CCOC(=O)c1sc(-c2ccc(Cl)cc2Cl)nc1O	KCC2 mod 9.2 | KCC2 secondary inactive | KCC2 bumet counter 0.02 | KCC2 sec2 inactive | HEK293 Tl flux 0.017 | KCC2 retest ouab 0.026 | HEK counter2 0.013
CC(=O)Nc1ccccc1NC(=O)C/C(C)=N/NC(=O)c1ccc([N+](=O)[O-])c(Cl)c1	none
O=C(NN1C(=O)/C(=C/C=C/c2ccco2)SC1=S)c1ccccc1O	KCC2 mod -3.26 | KCC2 secondary inactive | KCC2 bumet counter inconclusive | KCC2 sec2 0.0234 | HEK293 Tl flux inactive | KCC2 retest ouab inconclusive | HEK counter2 inactive
COc1ccccc1NC(=S)N=Nc1c(O)[nH]c2ccc(Br)cc12	KCC2 mod 9.1 | KCC2 secondary inactive | KCC2 bumet counter 0.00996 | KCC2 sec2 inactive | HEK293 Tl flux 0.014 | KCC2 retest ouab inconclusive | HEK counter2 0.0166
c1ccc(C(c2nnnn2Cc2ccco2)N2CCN(C3CCCC3)CC2)cc1 (stereo not drawn)	none
COCCn1c(SCC(=O)NN2C(=O)NC(C)(c3ccccc3)C2=O)nnc1-c1ccncc1 (stereo not drawn)	none (no result: KCNK9 block, hERG rescue, KCNQ1 block, KCC2 mod, KCNQ1 act)
Cc1ccc(OCC(=O)NNC(=S)NC(=O)C(C)(C)C)c(Br)c1	KCC2 mod 50, KCNQ1 act 9 | KCC2 secondary 0.025 | KCC2 bumet counter 0.098 | KCC2 sec2 inconclusive | HEK293 Tl flux 0.068 | KCC2 retest ouab 0.065 | HEK counter2 0.024
COc1ccc(-c2oc3ccccc3c2C(=O)Oc2ccccc2)cc1	none (no result: KCC2 mod)
c1ccc(CN2CCN(c3ncccn3)CC2)cc1	none (no result: KCC2 mod)
CO[C@H]1C[C@@H]2CC[C@@H](C)[C@@](O)(O2)C(=O)C(=O)N2CCCC[C@H]2C(=O)O[C@H]([C@H](C)C[C@@H]2CC[C@@H](O)[C@H](OC)C2)CC(=O)[C@H](C)C=C(C)[C@@H](O)[C@@H](OC)C(=O)[C@H](C)C[C@H](C)C=CC=CC=C1C	none (no result: KCNK9 block, hERG rescue, KCNQ1 block, KCNK3 inh, KCNQ1 act) | KCC2 secondary inactive | KCC2 bumet counter inactive | KCC2 sec2 inactive | HEK293 Tl flux inactive | KCC2 retest ouab inactive | HEK counter2 inactive
COc1ccc(-n2nnc3c(=O)n(CC(=O)N4CCCc5ccccc54)cnc32)cc1	none
CSc1ccccc1C(=O)N(CC1CCCO1)c1c(N)n(Cc2ccccc2)c(=O)[nH]c1=O (stereo not drawn)	none (no result: KCC2 mod)
C/C(=N\NC(=O)CNc1cccc(C(F)(F)F)c1)c1cccc(Br)c1	KCC2 mod 5.45 | KCC2 secondary inactive | KCC2 bumet counter inactive | KCC2 sec2 inactive | HEK293 Tl flux inactive | KCC2 retest ouab inactive | HEK counter2 inactive
N=C1SC(c2ccccc2)C(=O)N1c1ncc(Cc2ccccc2Cl)s1 (stereo not drawn)	KCC2 mod 5.8 | KCC2 secondary inactive | KCC2 bumet counter 0.02 | KCC2 sec2 inactive | HEK293 Tl flux 0.016 | KCC2 retest ouab inconclusive | HEK counter2 0.02
NC(=O)CC(NC(=O)Cc1ccc(Br)cc1)c1ccc(NCCc2ccc(F)cc2)c([N+](=O)[O-])c1 (stereo not drawn)	KCC2 mod -3 | KCC2 secondary inactive | KCC2 bumet counter inactive | KCC2 sec2 inconclusive | HEK293 Tl flux inconclusive | KCC2 retest ouab inactive | HEK counter2 inactive

Compound activity: PubChem, several laboratories
